The source made the active and inactive calls. No cut-off for these calls is given here.
Tests used:
Yellow fever virus [1] = test: microbe, parasite or virus in culture; assay type: functional, organism-based; settings: BHK15, 36 h
Yellow fever virus [2] = test: Antiviral activity against luciferase reporting full length Yellow fever virus infected in BHK15 cells assessed as reduction in virus infectivity ncubated at 50 uM at 37 degC for 36 hrs by luciferase reporter gene assay; assay type: functional; settings: BHK15, 36 h
[3] = Toxicity against uninfected BHK cells assessed as growth inhibition incubated at 37 degC for 36 hrs by XTT assay; assay type: cell-based, Mesocricetus auratus; settings: hamster
How it was run: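 Confluent BHK-15 cells were exposed to serial dilutions of compound (DMSO stocks) for ~36 h at 37 °C, 5% CO2. Medium was then replaced, and XTT substrate was added for 2 h at 37 °C before reading OD450. Values were compared with 1% DMSO-treated cells to calculate GI50.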

[4] = Therapeutic index, ratio of GI50 for uninfected BHK cells to EC50 for luciferase reporting full length Yellow fever virus; assay type: cell-based; settings: hamster, read-out: TI
How it was run: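 TI is GI50 in uninfected BHK cells (XTT, ~36 h) divided by EC50. EC50 was estimated by nonlinear regression against DMSO-treated infected cells.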

[5] = molecular target: T1, Luciferin 4-monooxygenase (Luciola lateralis) (UniProt Q01158); test: Inhibition of firefly luciferase expressed in BHK15 cells transfected with luciferase-pcDNA3 incubated at 37 degC for 20 hrs by luciferase reporter gene assay; assay type: cell-based; settings: Aquatica lateralis
T1 sequence (whole entry): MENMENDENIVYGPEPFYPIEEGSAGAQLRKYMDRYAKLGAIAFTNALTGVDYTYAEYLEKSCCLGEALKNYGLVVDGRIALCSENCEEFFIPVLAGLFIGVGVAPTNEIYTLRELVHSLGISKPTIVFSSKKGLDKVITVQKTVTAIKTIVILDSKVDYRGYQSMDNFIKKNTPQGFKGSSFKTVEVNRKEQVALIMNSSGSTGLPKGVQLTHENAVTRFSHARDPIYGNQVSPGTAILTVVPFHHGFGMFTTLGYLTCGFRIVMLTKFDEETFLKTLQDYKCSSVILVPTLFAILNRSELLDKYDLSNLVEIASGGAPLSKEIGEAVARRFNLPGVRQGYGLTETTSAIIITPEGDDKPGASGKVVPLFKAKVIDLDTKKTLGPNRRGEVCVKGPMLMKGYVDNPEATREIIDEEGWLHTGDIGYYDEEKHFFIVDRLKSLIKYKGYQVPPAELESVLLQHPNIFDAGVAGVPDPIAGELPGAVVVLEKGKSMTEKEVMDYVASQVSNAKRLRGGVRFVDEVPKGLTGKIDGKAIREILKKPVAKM
How it was run: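 BHK-15 cells grown to confluency, transfected with firefly luciferase-pcDNA3 plasmid by Lipofectamine; complexes removed at 3 h and replaced with medium holding serial compound dilutions from DMSO stock; 37 °C, 5% CO2, 20 h. Cells lysed and luminescence read with firefly luciferase substrate; signal compared with 1% DMSO-treated cells. Controls: uninfected, infected, DMSO-treated.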

Compound COC(=O)c1sc(-c2cccc(Br)c2)nc1C(Br)Br has an EC50 (Yellow fever virus [1]) of 26 µM, an inhibition at 50 µM (Yellow fever virus [2]) of 93% and a GI50 at 36 h [3] of 26.5 µM. For the same compound, the selectivity ratio [4] was 1.
For COC(=O)c1sc(-c2ccc(OC)cc2)nc1C(Br)Br, the inhibition at 50 µM (Yellow fever virus [2]) was < 50%.
For COC(=O)c1sc(-c2ccc(C(C)(C)C)cc2)nc1C, the inhibition at 50 µM (Yellow fever virus [2]) was < 50%.
Work on Nc1ccccc1SCc1csc(-c2ccc(Cl)cc2)n1 yielded a GI50 at 36 h [3] of 61 µM and a selectivity ratio [4] of 2.
Compound CCCc1ccc(-c2nc(C)c(C(=O)OC)s2)cc1 has an EC50 (Yellow fever virus [1]) of 34.3 µM, an inhibition at 50 µM (Yellow fever virus [2]) of 83.2% and a GI50 at 36 h [3] of 499 µM. It also gave a selectivity ratio [4] of 12.
For COC(=O)c1sc(Cc2ccccc2)nc1C, the inhibition at 50 µM (Yellow fever virus [2]) was -23.8%.
For CCCCCc1ccc(-c2nc(C)c(C(=O)OC)s2)cc1, the EC50 (Yellow fever virus [1]) was 38.9 µM, the inhibition at 50 µM (Yellow fever virus [2]) was 98.6% and the GI50 at 36 h [3] was 41.5 µM. It also gave a selectivity ratio [4] of 1.1.
With COC(=O)c1sc(-c2ccc3ccccc3c2)nc1C(Br)Br the inhibition at 50 µM (Yellow fever virus [2]) was 26%.
In the case of COC(=O)c1sc(-c2ccccc2Br)nc1C, the inhibition at 50 µM (Yellow fever virus [2]) is reported as < 50%.
For CCCCc1ccc(-c2nc(C)c(C(=O)O)s2)cc1, the EC50 (Yellow fever virus [1]) was 203 µM, the inhibition at 50 µM (Yellow fever virus [2]) was 83.2% and the GI50 at 36 h [3] was 366 µM.
Compound COC(=O)c1sc(-c2ccc(Br)cc2)nc1C(Br)Br has an EC50 (Yellow fever virus [1]) of 3.3 µM, an inhibition at 50 µM (Yellow fever virus [2]) of 81.9% and a GI50 at 36 h [3] of 408 µM. It also gave a selectivity ratio [4] of 121.
With CCCCc1ccc(-c2nc(C)c(C(C)=O)s2)cc1 the EC50 (Yellow fever virus [1]) was 10.1 µM, the inhibition at 50 µM (Yellow fever virus [2]) was 99.8% and the GI50 at 36 h [3] was 59.4 µM. For the same compound, the selectivity ratio [4] was 6.
With COC(=O)c1sc(-c2ccc(F)cc2)nc1C the inhibition at 50 µM (Yellow fever virus [2]) was < 50%.
For COC(=O)c1sc(-c2ccc(Cl)c(Cl)c2)nc1C, the inhibition at 50 µM (Yellow fever virus [2]) was -8.2%.
With COC(=O)c1sc(-c2ccccc2Cl)nc1C the inhibition at 50 µM (Yellow fever virus [2]) was < 50%.
Work on CCCCc1ccc(-c2nc(C)c(C(=O)SC)s2)cc1 yielded an EC50 (Yellow fever virus [1]) of 45.6 µM, an inhibition at 50 µM (Yellow fever virus [2]) of 94.1% and a GI50 at 36 h [3] of 46.5 µM. For the same compound, the selectivity ratio [4] was 1.
For COC(=O)c1sc(-c2ccccc2)nc1C(Br)Br, the inhibition at 50 µM (Yellow fever virus [2]) was < 50%.
With COC(=O)c1sc(-c2ccccc2Cl)nc1C(Br)Br the inhibition at 50 µM (Yellow fever virus [2]) was < 50%.
With COC(=O)c1sc(-c2ccc(Br)cc2)nc1C the inhibition at 50 µM (Yellow fever virus [2]) was < 50%.
In the case of COC(=O)c1sc(-c2cccc(Br)c2)nc1C, the inhibition at 50 µM (Yellow fever virus [2]) is reported as < 50%.
With COC(=O)c1sc(-c2ccccc2)nc1C the inhibition at 50 µM (Yellow fever virus [2]) was < 50%.
For COC(=O)c1sc(-c2ccccc2F)nc1C(Br)Br, the inhibition at 50 µM (Yellow fever virus [2]) was < 50%.
In the case of CCCCc1ccc(-c2nc(C)c(/C(C)=N/NC(=N)N)s2)cc1, the inhibition [5] is reported as “inactive”, the EC50 (Yellow fever virus [1]) is reported as 2.4 µM and the inhibition at 50 µM (Yellow fever virus [2]) is reported as 99.2%. It also gave a GI50 at 36 h [3] of 353 µM and a selectivity ratio [4] of 147.
CCCCc1ccc(-c2nc(C)c(C(=O)OC)s2)cc1 showed an EC50 (Yellow fever virus [1]) of 2.8 µM, an inhibition at 50 µM (Yellow fever virus [2]) of 91.9% and a GI50 at 36 h [3] of 63.1 µM. It also gave a selectivity ratio [4] of 22.
Compound COC(=O)c1sc(-c2ccc(C(F)(F)F)cc2)nc1C(Br)Br has an EC50 (Yellow fever virus [1]) of 10.6 µM, an inhibition at 50 µM (Yellow fever virus [2]) of 91% and a GI50 at 36 h [3] of 262 µM. For the same compound, the selectivity ratio [4] was 26.
Work on COC(=O)c1sc(Cc2ccc(Cl)cc2)nc1C yielded an inhibition at 50 µM (Yellow fever virus [2]) of -6.5%.
For COC(=O)c1sc(-c2ccc(OC)cc2)nc1C, the inhibition at 50 µM (Yellow fever virus [2]) was < 50%.
With COC(=O)c1sc(-c2ccc(F)cc2)nc1C(Br)Br the inhibition at 50 µM (Yellow fever virus [2]) was < 50%.
With COC(=O)c1sc(-c2ccccc2F)nc1C the inhibition at 50 µM (Yellow fever virus [2]) was < 50%.
In the case of COC(=O)c1sc(-c2ccccc2Br)nc1C(Br)Br, the inhibition at 50 µM (Yellow fever virus [2]) is reported as < 50%.
With COC(=O)c1sc(-c2ccc(Cl)c(Cl)c2)nc1C(Br)Br the inhibition at 50 µM (Yellow fever virus [2]) was 42.2%.
